Assay outcomes as filed in PubChem.
A selection: hits, their analogues and other compounds. The true share with any hit is near 2.3%.
CFTR F508del cor = CFTR F508del correction in bronchial cells; CFBE cells, YFP halide quenching; stimulated with forskolin plus potentiator P3; % fluorescence drop versus neutral controls; activity (quench increase), % at 7.58 µM; 0.36% of 350,000 active;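 active means mean added fluorescence quench of at least 8% versus neutral control, with both replicates also reaching 8%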;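 further: cells transiently co-express mutant CFTR-F508del with the halide-sensitive YFP; corrector assay measuring rescue of mutant channel to the surface after 24 h compound exposure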
Cneo AK release = causes C. neoformans cell lysis | adenylate kinase release luminescence, 4 h; normalised: neutral wells 0, clomiphene wells 100 | lysis activity, % at 15 µM | 0.2% of 360,000 active;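 active means mean lysis activity across replicates of at least 80%, whatever share of replicates individually reach that level; inactive means mean lysis activity below 80%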
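read-out = cell lysis signal | test system = log-phase Cryptococcus neoformans yeast cells | input = cells at 5 × 10^6 per mL | medium = fresh YPD growth medium | signal = luminescent adenylate kinase detection reagent | timing = 4 h at 37 °C static, read 1 h later | dosing = single dose | controls = Clomiphene as positive lysis control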
PDI inh = inhibitors of human protein disulfide isomerase. PDI insulin aggregation turbidity, A650, 90 min. 0.052% of 350,000 active. inhibition, % at 10 µM. P07237;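 active means mean inhibition across replicates of 30% or more, whatever share of single replicates reach that level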
Target sequence (P07237 whole entry, looked up): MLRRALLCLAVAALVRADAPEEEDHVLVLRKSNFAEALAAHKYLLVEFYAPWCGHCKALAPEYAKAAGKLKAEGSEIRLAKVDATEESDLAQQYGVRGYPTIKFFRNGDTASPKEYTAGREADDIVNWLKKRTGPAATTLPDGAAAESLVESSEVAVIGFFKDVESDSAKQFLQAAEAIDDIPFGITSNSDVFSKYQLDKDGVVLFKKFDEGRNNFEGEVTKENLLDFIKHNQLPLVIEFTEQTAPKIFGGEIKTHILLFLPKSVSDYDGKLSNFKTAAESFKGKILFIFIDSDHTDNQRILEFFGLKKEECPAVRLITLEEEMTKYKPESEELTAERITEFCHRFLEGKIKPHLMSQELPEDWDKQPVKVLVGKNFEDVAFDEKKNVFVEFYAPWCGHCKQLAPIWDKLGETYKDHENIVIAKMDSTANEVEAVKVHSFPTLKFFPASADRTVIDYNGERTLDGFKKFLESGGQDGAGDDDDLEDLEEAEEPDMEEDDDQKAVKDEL
DENV2 CPE rescue = DENV2-induced cell death inhibition. CPE inhibition, % at 9.99 µM. 1.7% of 350,000 active. DENV2-infected cells, cytopathic effect rescue, plate reader; in the data active means CPE inhibition above about 20%, passing the limit was not always enough; tested in BHK-21 cells
ERp5 inh = blocks human ERp5 reductase activity on insulin | ERp5 insulin aggregation, absorbance 650 nm, 90 min | inhibition, % at 9.99 µM | 0.05% of 350,000 active | AID 651711;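 active means mean replicate inhibition above about 25%, with every replicate also reaching it, limit read from the data, passing the limit was not always enough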
C2C12 statin = suppression of simvastatin myotoxicity | C2C12 myotubes + simvastatin, ATP luminescence, 48 h; scaled: DMSO 0, geranylgeraniol control 100 | rescue of ATP level, % at 7.49 µM | AID 602340 | 0.78% of 330,000 active;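 active means mean ATP rescue above about 67%, or every replicate alone reaching that limit, limit read from the data, passing the limit was not always enough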;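 further: myotubes were challenged with 10 µM simvastatin during compound exposure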
Large screens that a line does not name were inactive.

CCC(=O)Nc1ccc2c(c1)OC[C@@H](C)N(C(=O)Cc1cccnc1)C[C@H](C)[C@H](OC)CN(C)C2=O	none (no result: PDI inh)
COc1cccc(C#Cc2ccc3c(c2)O[C@H](CN(C)C(=O)c2ccccn2)[C@@H](C)CN([C@@H](C)CO)S3(=O)=O)c1	none (no result: PDI inh)
COc1ccc(C(=O)c2cn[nH]c2-c2cc(Cl)ccc2O)cc1	C2C12 statin 144 (no result: CFTR F508del cor, DENV2 CPE rescue, ERp5 inh)
C[C@H]1CN([C@@H](C)CO)C(=O)Cc2cc(NC(=O)c3ccncc3)ccc2O[C@@H]1CN(C)S(=O)(=O)c1cn(C)cn1	none (no result: PDI inh)
C[C@H]1CCCCO[C@@H](CN(C)CC2CCCCC2)[C@@H](C)CN([C@@H](C)CO)C(=O)c2cc(NC(=O)CCC(F)(F)F)ccc2O1	none (no result: PDI inh, ERp5 inh, C2C12 statin)
Cc1ccccc1-c1ccc([C@@H]2[C@H]3CN(C(=O)Nc4ccccc4)CCCCN3[C@H]2CO)cc1	DENV2 CPE rescue 61 (no result: PDI inh, C2C12 statin)
CCCN(C)C[C@H]1Oc2cc(C#Cc3ccc(F)cc3)ccc2S(=O)(=O)N([C@@H](C)CO)C[C@H]1C	none (no result: PDI inh)
Cc1ccc([C@@H]2[C@@H]3C(=O)N(c4ccccc4)C(=O)[C@@H]3[C@]3(C)C(=O)N(Cc4ccccc4)CC(=O)N23)o1	none
COc1ccc(S(=O)(=O)Nc2ccc3c(c2)C(=O)N([C@@H](C)CO)C[C@H](C)[C@@H](CN(C)C(=O)Nc2cccc4ccccc24)OCCCC[C@@H](C)O3)cc1	DENV2 CPE rescue 26 (no result: Cneo AK release, PDI inh, C2C12 statin)
CC(=O)Nc1nc2nc(-c3ccccc3)cc(-c3ccccc3)n2n1	none (no result: CFTR F508del cor, DENV2 CPE rescue, ERp5 inh)
NNC(=O)c1ccc(COc2cccc3ccccc23)o1	none
CC(C)NC(=O)Nc1cccc2c1O[C@H](CN(C)C)[C@H](C)CN([C@@H](C)CO)C2=O	Cneo AK release 92, DENV2 CPE rescue inconclusive (no result: PDI inh)
O=C(CCCSc1ccccc1)Nc1nc(-c2ccco2)c(-c2ccco2)s1	none (no result: CFTR F508del cor, C2C12 statin)
CC(NC(=O)C(c1ccccc1)c1ccccc1)c1ccc(S(N)(=O)=O)cc1 (stereo not drawn)	DENV2 CPE rescue inconclusive
O=C(c1ccccn1)N1C[C@H]2[C@@H](c3ccccc31)[C@@H](CO)N2C(=O)Cc1ccccc1	none (no result: PDI inh)
Cc1cc(=O)oc2c(C)c(OC(C)C(=O)NC(Cc3c[nH]c4ccc(O)cc34)C(=O)O)ccc12 (stereo not drawn)	DENV2 CPE rescue 76.8 (no result: PDI inh)
N#Cc1cccc(NC(=O)Cc2ccsc2)c1	none
Cc1cccc2c1cnn2C(=O)Nc1ccc(Br)cc1F	C2C12 statin 99.2
C[C@H]1CN([C@@H](C)CO)C(=O)Cc2cc(NC(=O)CCCN(C)C)ccc2O[C@H]1CN(C)S(=O)(=O)c1ccccc1	none (no result: PDI inh)
CCCC#Cc1cnc2c(c1)C(=O)N([C@@H](C)CO)C[C@H](C)[C@@H](CN(C)S(=O)(=O)c1cccc(OC)c1)O2	none (no result: PDI inh)
CN(C)CC(=O)Nc1ccc2c(c1)[C@@H]1C[C@H](CC(=O)NC3CCCC3)O[C@@H](CO)[C@@H]1O2	none (no result: PDI inh)
Fc1cccc(Cl)c1Cn1nnc(-c2ccc(N3CCOCC3)cc2)n1	C2C12 statin 99 (no result: CFTR F508del cor, DENV2 CPE rescue, ERp5 inh)
O=C(C1CCC1)N1CCCc2cc(S(=O)(=O)N3CCN(c4ccccc4)CC3)ccc21	C2C12 statin 149
COc1ccc(C(=O)NCCCn2ccnc2)cc1	none (no result: CFTR F508del cor, DENV2 CPE rescue, ERp5 inh)
CCCC#Cc1ccc([C@H]2[C@H](C#N)N(C(=O)C3CC3)[C@H]2CO)cc1	none (no result: PDI inh)
Cc1noc(C)c1NC(=O)Nc1ccc2c(c1)C(=O)N([C@H](C)CO)C[C@H](C)[C@H](CN(C)Cc1ccc3c(c1)OCO3)O2	none (no result: PDI inh, DENV2 CPE rescue)
CC(OC(=O)c1ccc(O)cc1)C(=O)Nc1nc(-c2ccccc2)cs1 (stereo not drawn)	DENV2 CPE rescue 38
O=C(CSc1nc(=O)n2ccccc2n1)N1N=C(c2cccs2)CC1c1ccc(F)cc1 (stereo not drawn)	DENV2 CPE rescue 60
COc1ccc2[nH]c3c(c2c1)CCN1C(=O)N([C@@H](C)C(=O)NC2CCCCC2C)C(=O)[C@]31C (stereo partly drawn)	DENV2 CPE rescue 48 (no result: PDI inh)
COc1cccc(CNC(=O)c2cc3c(c(-c4cccc(-c5ccncc5)c4)n2)[C@@H](CCO)N([S@](=O)C(C)(C)C)C3)c1	none (no result: PDI inh)
CC(Oc1ccc(Cl)cc1Cl)C(=O)NCCCN1CCOCC1 (stereo not drawn)	DENV2 CPE rescue 62
C[C@@H]1CCCCO[C@@H](CN(C)C(=O)NC2CCCCC2)[C@H](C)CN([C@H](C)CO)C(=O)c2cc(NS(=O)(=O)c3ccccc3)ccc2O1	none (no result: PDI inh, C2C12 statin)
Cc1ccc(NC(=O)c2cc(-c3cc(Cl)ccc3C)n[nH]2)cc1NS(C)(=O)=O	DENV2 CPE rescue 27
O=C(NCC[C@H]1CC[C@@H](NS(=O)(=O)Cc2ccccc2)[C@@H](CO)O1)C1CCOCC1	none (no result: PDI inh)
C[C@@H]1CN([C@@H](C)CO)C(=O)c2cccc(NC(=O)Nc3ccc(F)cc3)c2O[C@@H]1CN(C)Cc1ccc(C(=O)Nc2ccccc2N)cc1	none (no result: Cneo AK release, PDI inh, C2C12 statin)
O=C1c2ccccc2/C(=C\c2ccc(Br)nc2)N1c1ccccc1	DENV2 CPE rescue 47.2 (no result: Cneo AK release, PDI inh, C2C12 statin)
O=C(NCCCN1CCCC1=O)c1cc(S(=O)(=O)N2CCOCC2)c(Cl)cc1Cl	CFTR F508del cor 17
C[C@@H]1CN([C@H](C)CO)C(=O)c2cc(NC(=O)Nc3cccc4ccccc34)ccc2O[C@@H]1CN(C)C(=O)Nc1ccccc1	Cneo AK release 103, DENV2 CPE rescue inconclusive, ERp5 inh inconclusive (no result: PDI inh)
CO[C@H]1CC[C@@H]2CCOc3c(C#N)cccc3C(=O)N(C)C[C@@H](OC)[C@@H](C)C(=O)N(C)C[C@@H]1O2	Cneo AK release 85 (no result: CFTR F508del cor, PDI inh)
Cc1noc(C)c1S(=O)(=O)Nc1ccc2c(c1)C(=O)N([C@@H](C)CO)C[C@@H](C)[C@H](CN(C)S(=O)(=O)c1cn(C)cn1)OCCCC[C@@H](C)O2	DENV2 CPE rescue 37.4 (no result: PDI inh, C2C12 statin)
COCC#Cc1cnc2c(c1)C(=O)N([C@H](C)CO)C[C@@H](C)[C@H](CN(C)C(=O)C1CC1)O2	none (no result: PDI inh)
Cc1ccc(C)c(C2NC(=O)c3ccccc3N2)c1 (stereo not drawn)	CFTR F508del cor 8.8
CO[C@H]1CC[C@@H]2CCOc3c(C#N)cccc3C(=O)N(C)C[C@@H](OC)[C@@H](C)C(=O)N(C)C[C@H]1O2	none (no result: CFTR F508del cor, PDI inh)
CCCNC(=O)N1CC2(C1)CN(C(=O)CC1CC1)[C@@H](CO)c1c2c2ccc(OC)cc2n1C	none (no result: Cneo AK release, PDI inh, C2C12 statin)
COc1ccc2c3c(n(C)c2c1)[C@H](CO)N(C(=O)C1CCC1)CC31CN(Cc2cccc(F)c2)C1	DENV2 CPE rescue 22 (no result: Cneo AK release, PDI inh, C2C12 statin)
COc1cc(C)c(C2NC(=O)c3ccccc3N2)cc1C (stereo not drawn)	none (no result: Cneo AK release, C2C12 statin)
C[C@H](CO)N1C[C@H](C)[C@@H](CN(C)Cc2ccc(-c3ccccc3)cc2)Oc2ccc(NC(=O)Cc3cn(C)c4ccccc34)cc2CC1=O	C2C12 statin 101.9 (no result: Cneo AK release, PDI inh)
C[C@@H]1CN([C@H](C)CO)C(=O)c2cccc(NC(=O)Nc3ccc4c(c3)OCO4)c2O[C@@H]1CN(C)C(=O)Nc1ccc2c(c1)OCO2	none (no result: PDI inh)
C[C@H]1CN([C@@H](C)CO)S(=O)(=O)c2ccc(C3=CCCCC3)cc2O[C@@H]1CN(C)C(=O)Cc1ccncc1	CFTR F508del cor 8.5 (no result: PDI inh)
CC=Cc1ccc2n(c1=O)C[C@@H]1[C@@H](CO)[C@H](C(=O)NCC)[C@H]2N1C(C)=O (mixture of isomers)	none (no result: PDI inh)
CCN(CC)C(=O)CSc1ccccc1N	C2C12 statin 116 (no result: CFTR F508del cor, DENV2 CPE rescue, ERp5 inh)
COc1ccc(Cl)cc1NC(=O)CC(C)=O	C2C12 statin 92 (no result: CFTR F508del cor, DENV2 CPE rescue, ERp5 inh)
